Data published in paper PMC2193001 (The Journal of Experimental Medicine, 1999).
Like-named read-outs stand apart in the source and are kept apart here.

How the values were obtained:
[1] = tested on: ABLE T cells (LACK-specific TCR-transgenic); assay: Stimulation of ABLE T cells in vitro by peptides; type: cell-based, mouse
Method in brief: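 Single-cell suspensions (red cells lysed) from spleen and lymph node of BALB/c ABLE TCR-Cα0 mice supplied both T cells and APC. They were plated at 10^6 cells/well in duplicate in RPMI 1640 with 10% heat-inactivated FCS, glutamine, pyruvate and β2-ME, with test peptides over a concentration range. At 48 h, supernatants went to sandwich ELISA against recombinant standards. Wells were then pulsed with 1 μCi [3H]thymidine and harvested 18 h later.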

[2] = tested on: ABLE T cells (LACK-specific TCR-transgenic); assay: T cell antagonism assay; type: cell-based, mouse; settings: for Inhibitory (antagonist) activity, overall: 0.1–100 μM, proliferation, IL-4 and IFN-γ
Method in brief: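 T cells: CD4+ cells enriched from BALB/c ABLE TCR-Cα0 spleen and lymph node by antibody/complement depletion (80% Vβ4+). APC: BALB/c TCR-Cα0 spleen cells, prepulsed 2 h at 37°C with 0.2 μM wild-type LACK peptide, washed, irradiated, then 2 h at 37°C with test peptide up to 100 μM (OVA323–336 control). 1.6 × 10^5 T cells/well were added. Cytokines were read by ELISA at 48 h; [3H]thymidine uptake over 48–66 h. Values are % inhibition versus prepulsed APC without added peptide.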

L. major LV39 [3] = tested on: L. major LV39; parameters: species or system Leishmania major; settings: in vivo
[4] = tested on: Vβ4+ T cells of ABLE TCR-Cα^0 mice; settings: mouse, in vivo
[5] = tested on: popliteal lymph node CD4+ T cells; settings: mouse, in vivo
L. major LV39 [6] = tested on: L. major LV39; parameters: species or system Leishmania major; settings: in vivo; remark: listed apart in the source
[7] = APC prepulsed with LACK peptide, 48 h ELISA

**Q.** For ICFSPSLENPIVVSGSWD [LACK-N164], which “IL-4 production by ABLE T cells” value ([1]; 48 h supernatants, ELISA, detection limit 50 pg/ml) is on record?
**A.** The value was “neither cytokine was detected”.

**Q.** What about the “IFN-γ production by ABLE T cells” value ([1]; 48 h supernatants, ELISA, detection limit 1 ng/ml) of the same molecule?
**A.** Its value is “neither cytokine was detected”.

**Q.** And the “Concentration without proliferation of ABLE T cells (highest tested)” value ([1]; no proliferation even at concentrations up to 4 μM, [3H]thymidine)?
**A.** The value was over 4 µM.

**Q.** And the “Inhibitory (antagonist) activity, overall” value [2]?
**A.** Its value is “preferentially inhibited IL-4 production by ABLE T cells”.

**Q.** What about the “Inhibition of IFN-γ production” value [2, 7] of the same molecule?
**A.** Its value is “inhibited consistently less”.

**Q.** What about the “Inhibition of IL-4 production” value [2, 7] of the same molecule?
**A.** Its value is “inhibited comparably to the LACK-K164 peptide”.

**Q.** What about the Protection (L. major LV39 [3]) of the same molecule?
**A.** Its Protection is “Subgroups of resistant and susceptible mice occurred”.

**Q.** With “ISQAVHAAHAEINE [OVA323–336, reference compound]” as the molecule, how does the “Inhibitory (antagonist) activity, overall” value [2] read?
**A.** Its value is “no inhibitory activity”.

B1: OVA: chicken egg OVA control protein (protein, UniProt P01012 2-386, looked up)
Ovalbumin: GSIGAASMEFCFDVFKELKVHHANENIFYCPIAIMSALAMVYLGAKDSTRTQINKVVRFDKLPGFGDSIEAQCGTSVNVHSSLRDILNQITKPNDVYSFSLASRLYAEERYPILPEYLQCVKELYRGGLEPINFQTAADQARELINSWVESQTNGIIRNVLQPSSVDSQTAMVLVNAIVFKGLWEKAFKDEDTQAMPFRVTEQESKPVQMMYQIGLFRVASMASEKMKILELPFASGTMSMLVLLPDEVSGLEQLESIINFEKLTEWTSSNVMEERKIKVYLPRMKMEEKYNLTSVLMAMGITDVFSSSANLSGISSAESLKISQAVHAAHAEINEAGREVVGSAEAGVDAASVSEEFRADHPFLFCIKHIATNAVLFFGRCVSP
**Q.** Which results are given for B1?
**A.** Total number of transgenic T cells in draining lymph nodes [4]: 2.9 × 10^5; Proliferation induced by LACK epitopes [5]: No proliferation was induced; Protection (L. major LV39 [6]): in contrast to the LACK deletion mutant or OVA controls
